Laboratory results from ChEMBL document CHEMBL1148824, “Quinazolinone derivatives as orally available ghrelin receptor antagonists for the treatment of diabetes and obesity” (J Med Chem, 2007).
pIC50, pKi: −log10 of the molar value. ≈ marks a conversion by molar mass, not a printed value. Calls of active or inactive are those of the source. The calls are words filed in the database; no cut-off is given here.

Tests used:
Ghrelin receptor = Ghrelin receptor (Ovis aries, UniProt Q8MHZ5); assay: Displacement of [125I]ghrelin from ovine recombinant GHSR1a expressed in HEK293F cells after 6 hrs by scintillation proximity assay; format: cell-based
Ghrelin receptor, sequence (Q8MHZ5 whole entry): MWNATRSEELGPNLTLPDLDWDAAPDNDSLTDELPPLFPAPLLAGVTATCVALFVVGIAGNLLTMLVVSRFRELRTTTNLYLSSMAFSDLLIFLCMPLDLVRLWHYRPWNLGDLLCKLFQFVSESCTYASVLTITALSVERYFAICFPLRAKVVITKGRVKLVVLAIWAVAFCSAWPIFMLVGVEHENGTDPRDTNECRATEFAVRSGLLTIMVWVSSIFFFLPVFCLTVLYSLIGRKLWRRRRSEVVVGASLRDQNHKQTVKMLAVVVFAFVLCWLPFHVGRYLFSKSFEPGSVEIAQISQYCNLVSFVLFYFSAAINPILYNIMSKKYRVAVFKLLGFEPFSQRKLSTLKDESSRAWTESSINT

[1] = Cmax in po dosed DIO C57BL/6 mouse after 5 hrs; format: ADME, organism-based; parameters: route oral; settings: in vivo
[2] = biological target: T1, Growth hormone secretagogue receptor type 1 (Homo sapiens, UniProt Q92847); assay: Antagonist activity at human recombinant GHSR1a expressed in HEK293F cells by [35S]GTP-gamma-S binding assay; format: functional, cell-based
T1 sequence (Q92847 whole entry): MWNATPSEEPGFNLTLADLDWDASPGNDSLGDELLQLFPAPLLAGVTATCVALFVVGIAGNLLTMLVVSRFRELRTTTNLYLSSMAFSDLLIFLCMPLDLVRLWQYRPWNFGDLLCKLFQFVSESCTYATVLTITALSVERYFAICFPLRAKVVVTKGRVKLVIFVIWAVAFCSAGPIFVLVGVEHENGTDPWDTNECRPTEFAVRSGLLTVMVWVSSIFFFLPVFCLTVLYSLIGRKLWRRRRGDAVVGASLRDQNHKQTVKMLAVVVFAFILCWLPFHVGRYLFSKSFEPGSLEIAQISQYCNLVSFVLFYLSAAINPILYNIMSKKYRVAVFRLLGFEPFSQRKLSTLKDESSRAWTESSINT
Outline: (§1)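 Functional read-out as GTPγS binding to membranes from HEK293F cells overexpressing recombinant GHS-R1a; values are the mean of at least two replicates.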

Brain = assay: Drug level in po dosed DIO C57BL/6 mouse brain after 5 hrs relative to plasma concentration; format: ADME, organism-based
Rattus norvegicus [3] = assay: Decrease in blood glucose level in DIO Wistar rat using at 10 mg/kg after 5 hrs by IPGTT test relative to control; format: functional; parameters: scale not given: the % may be the effect or the level left
[4] = Aqueous solubility at pH 7.2; format: physicochemical
Mus musculus [5] = assay: Increase in food intake in DIO C57BL/6 mouse at 30 mg/kg, after 5 hrs relative to control; format: functional
[6] = biological target: T1, Growth hormone secretagogue receptor type 1; assay: Agonist activity at human recombinant GHSR1a expressed in HEK293F cells assessed as stimulation of [35S]GTP-gamma-S binding relative to ghrelin; format: functional, cell-based; outline: as §1
[7] = Cmax in Wistar rat at 3 mg/kg, po; format: ADME, organism-based; parameters: dose 3 mg/kg, route oral; settings: in vivo
Outline: (§2)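 Wistar rat pharmacokinetic screen; single oral dose of 3 mg/kg in PEG400/methanesulfonic acid (80:20) vehicle; plasma exposure measured.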

Cytochrome P450 2D6 = Cytochrome P450 2D6 (Homo sapiens, UniProt P10635); assay: Inhibition of CYP2D6; format: ADME
Cytochrome P450 2D6, sequence (P10635 whole entry): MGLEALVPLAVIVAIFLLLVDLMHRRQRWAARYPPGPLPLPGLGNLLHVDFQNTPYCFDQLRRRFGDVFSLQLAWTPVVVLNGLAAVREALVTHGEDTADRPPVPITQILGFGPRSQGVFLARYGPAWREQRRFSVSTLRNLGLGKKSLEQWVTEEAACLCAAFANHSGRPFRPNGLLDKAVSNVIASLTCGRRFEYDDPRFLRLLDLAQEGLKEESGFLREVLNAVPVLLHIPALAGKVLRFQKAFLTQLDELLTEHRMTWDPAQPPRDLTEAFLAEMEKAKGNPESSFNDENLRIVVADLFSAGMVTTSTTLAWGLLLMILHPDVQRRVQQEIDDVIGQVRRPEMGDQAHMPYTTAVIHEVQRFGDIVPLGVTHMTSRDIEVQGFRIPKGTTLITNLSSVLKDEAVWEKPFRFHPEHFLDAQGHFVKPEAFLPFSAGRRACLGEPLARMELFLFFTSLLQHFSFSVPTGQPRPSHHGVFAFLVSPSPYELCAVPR

[8] = biological target: T2, 5-hydroxytryptamine receptor 2C (Homo sapiens, UniProt P28335); assay: Displacement of […] from 5HT2c receptor
T2 sequence (P28335 whole entry): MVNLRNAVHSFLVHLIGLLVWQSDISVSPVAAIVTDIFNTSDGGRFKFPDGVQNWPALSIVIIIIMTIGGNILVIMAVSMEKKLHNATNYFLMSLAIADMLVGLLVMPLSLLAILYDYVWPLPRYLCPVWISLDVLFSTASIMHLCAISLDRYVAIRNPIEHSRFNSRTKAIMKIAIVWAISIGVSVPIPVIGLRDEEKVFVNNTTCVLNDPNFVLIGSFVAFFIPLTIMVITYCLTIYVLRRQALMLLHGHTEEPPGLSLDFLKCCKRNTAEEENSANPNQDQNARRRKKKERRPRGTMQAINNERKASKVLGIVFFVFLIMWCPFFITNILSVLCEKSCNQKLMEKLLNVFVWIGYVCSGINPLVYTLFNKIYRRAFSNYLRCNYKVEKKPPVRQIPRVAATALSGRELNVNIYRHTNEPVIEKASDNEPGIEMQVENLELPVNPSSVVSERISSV

[9] = Cmax in Wistar rat plasma at 3 mg/kg, po; format: ADME, organism-based; parameters: dose 3 mg/kg, route oral; outline: as §2
[10] = biological target: Motilin receptor (Homo sapiens) (UniProt O43193); assay: Binding affinity to motilin receptor
Motilin receptor (Homo sapiens), sequence (O43193 whole entry): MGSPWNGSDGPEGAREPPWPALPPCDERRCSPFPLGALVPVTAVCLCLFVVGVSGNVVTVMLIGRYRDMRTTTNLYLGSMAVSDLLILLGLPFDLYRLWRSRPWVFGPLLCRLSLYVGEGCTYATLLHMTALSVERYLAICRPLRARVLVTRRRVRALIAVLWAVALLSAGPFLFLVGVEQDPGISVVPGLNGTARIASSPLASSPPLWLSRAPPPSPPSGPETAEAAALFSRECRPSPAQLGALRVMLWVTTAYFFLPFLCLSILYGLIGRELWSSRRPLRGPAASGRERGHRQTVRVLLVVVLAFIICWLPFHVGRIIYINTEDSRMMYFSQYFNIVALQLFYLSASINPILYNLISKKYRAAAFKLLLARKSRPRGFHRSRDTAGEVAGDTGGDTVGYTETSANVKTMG

[11] = Bioavailability in Wistar rat plasma at 3 mg/kg, po; format: ADME, organism-based
Homo sapiens = species: Homo sapiens; assay: Binding affinity to calcium channel L type
[12] = Cmax in Wistar rat plasma at 1 mg/kg, iv; format: ADME, organism-based; parameters: dose 1 mg/kg, route intravenous
[13] = biological target: 5-hydroxytryptamine receptor 2A (Homo sapiens) (UniProt P28223); assay: Binding affinity to 5HT2a receptor
5-hydroxytryptamine receptor 2A (Homo sapiens), sequence (P28223 whole entry): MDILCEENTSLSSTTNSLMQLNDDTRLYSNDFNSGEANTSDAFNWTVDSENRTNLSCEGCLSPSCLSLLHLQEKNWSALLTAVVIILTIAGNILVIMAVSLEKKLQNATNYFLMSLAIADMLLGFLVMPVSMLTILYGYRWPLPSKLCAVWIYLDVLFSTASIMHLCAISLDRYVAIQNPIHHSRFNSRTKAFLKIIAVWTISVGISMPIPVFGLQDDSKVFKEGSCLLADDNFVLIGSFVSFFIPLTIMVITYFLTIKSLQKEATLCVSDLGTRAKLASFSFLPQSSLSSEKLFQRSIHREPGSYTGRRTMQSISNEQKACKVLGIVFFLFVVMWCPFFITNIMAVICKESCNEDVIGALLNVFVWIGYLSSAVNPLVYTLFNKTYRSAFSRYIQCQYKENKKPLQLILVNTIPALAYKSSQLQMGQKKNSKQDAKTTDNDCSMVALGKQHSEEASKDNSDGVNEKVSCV

[14] = biological target: 5-hydroxytryptamine receptor 2B (Homo sapiens) (UniProt P41595); assay: Binding affinity to 5HT2b receptor
5-hydroxytryptamine receptor 2B (Homo sapiens), sequence (P41595 whole entry): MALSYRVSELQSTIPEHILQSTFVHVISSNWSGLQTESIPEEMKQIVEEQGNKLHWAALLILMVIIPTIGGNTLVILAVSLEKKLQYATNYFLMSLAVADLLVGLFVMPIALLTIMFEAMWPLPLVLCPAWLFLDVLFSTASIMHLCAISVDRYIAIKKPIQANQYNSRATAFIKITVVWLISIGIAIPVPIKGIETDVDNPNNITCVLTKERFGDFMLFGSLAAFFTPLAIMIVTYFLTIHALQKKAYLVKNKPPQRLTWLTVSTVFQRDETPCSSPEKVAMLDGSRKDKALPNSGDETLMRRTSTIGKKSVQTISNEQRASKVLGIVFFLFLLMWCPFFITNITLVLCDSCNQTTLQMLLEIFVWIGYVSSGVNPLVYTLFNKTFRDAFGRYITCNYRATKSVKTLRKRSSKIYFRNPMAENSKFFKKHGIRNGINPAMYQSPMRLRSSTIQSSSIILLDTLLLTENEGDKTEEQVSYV

[15] = AUC in Wistar rat plasma at 3 mg/kg, po; format: ADME, organism-based; parameters: dose 3 mg/kg, route oral; outline: as §2
Mus musculus [16] = assay: Decrease in food intake in DIO C57BL/6 mouse at 30 mg/kg, po after 24 hrs relative to control; format: functional, organism-based; parameters: dose 30 mg/kg
Mus musculus [17] = assay: Decrease in body weight in DIO C57BL/6 mouse at 30 mg/kg, po after 9 days; format: functional; parameters: scale not given: the % may be the effect or the level left
[18] = Volume of distribution in Wistar rat plasma at 1 mg/kg, iv; format: ADME, organism-based; parameters: dose 1 mg/kg, route intravenous; settings: read-out: Vdss
Rattus norvegicus [19] = assay: Half life in Wistar rat plasma at 0.7 mg/kg, iv; format: ADME, organism-based; parameters: dose 0.7 mg/kg, route intravenous; settings: in vivo
Rattus norvegicus [20] = assay: Volume of distribution at steady state in Wistar rat plasma at 0.7 mg/kg, iv; format: ADME, organism-based; parameters: dose 0.7 mg/kg, route intravenous; settings: in vivo
[21] = AUC (0-t) in Wistar rat plasma at 0.7 mg/kg, iv; format: ADME, organism-based; parameters: dose 0.7 mg/kg, route intravenous
[22] = Cmax in Wistar rat plasma at 0.7 mg/kg, iv; format: ADME, organism-based; parameters: dose 0.7 mg/kg, route intravenous
Mus musculus [23] = assay: Decrease in body weight in DIO C57BL/6 mouse at 10 mg/kg, po after 9 days; format: functional, organism-based; parameters: dose 10 mg/kg

Structure (SMILES): CCN1CCC[C@@H](Cn2c(C(C)C)nc3ccc(-c4ccc(F)cc4)cc3c2=O)C1
- pKi (Ghrelin receptor): 5.24

Structure (SMILES): CCN1CCC[C@@H](Cn2c(-c3ccc(C(F)(F)F)cc3)nc3ccc(-c4ccc(Cl)cc4)cc3c2=O)C1
- pKi (Ghrelin receptor): 6.62

Structure (SMILES): CCN1CCC[C@H](Cn2c(-c3ccccc3C)nc3ccc(-c4ccc(Cl)cc4)cc3c2=O)C1
- Cmax [1]: 2200 nM
- Kb [2]: 0.0028 µM
- Drug uptake (Brain): 22%
- Activity (Rattus norvegicus [3]): -13%
- solubility [4]: 80 µM (≈ 37.8 µg/mL)
- Activity (Mus musculus [5]): -17%
- E/Emax [6]: 0%
- Cmax [7]: 120 nM
- pIC50 (Cytochrome P450 2D6): 5.21
- pKi (Ghrelin receptor): 8.77
- pKi [8]: 6.92

Structure (SMILES): CCN1CCCC(Cn2c(-c3ccccc3OC)nc3ccc(OC)cc3c2=O)C1 (stereo not given)
- pKi (Ghrelin receptor): 6.04

Structure (SMILES): CC(C)N1CCCC(Cn2c(-c3ccc(OCCO)cc3F)nc3ccc(Oc4ccc(F)cc4)cc3c2=O)C1 (racemic)
- Cmax [1]: 5700 nM
- Drug uptake (Brain): < 0.001%
- Activity (Mus musculus [5]): 4%

Structure (SMILES): CC(C)c1nc2ccc(-c3ccccc3Cl)cc2c(=O)n1C[C@@H]1CCCN(C(C)C)C1
- pKi (Ghrelin receptor): 5.74

Structure (SMILES): Cc1nc2ccc(Oc3ccc(F)cc3)cc2c(=O)n1C[C@H]1CCCN(C(C)C)C1
- Cmax [9]: 80 ng/mL
- Cmax [1]: 3400 nM
- Activity [10]: > 1 µM
- bioavailability [11]: 85%
- Kb [2]: 0.011 µM
- Drug uptake (Brain): 19%
- Activity (Homo sapiens): > 1 µM
- Cmax [12]: 110 ng/mL
- Activity [13]: > 1 µM
- Activity (Rattus norvegicus [3]): -23%
- Activity [14]: > 1 µM
- solubility [4]: 500 µM (≈ 205 µg/mL)
- Activity (Mus musculus [5]): -12%
- E/Emax [6]: 11%
- AUC [15]: 1300 ng·h/mL
- Cmax [7]: 220 nM
- Activity (Mus musculus [16]): Active
- pKi (Ghrelin receptor): 7.77
- pKi [8]: < 6.00
- Activity (Mus musculus [17]): <=5%
- Vd [18]: 19.2 L/kg

Structure (SMILES): CCN1CCCC(Cn2c(-c3ccccc3C)nc3ccc(OC(F)(F)F)cc3c2=O)C1 (stereo not given)
- Kb [2]: 0.045 µM
- E/Emax [6]: 4%
- Cmax [7]: 240 nM
- pKi (Ghrelin receptor): 7.62

Structure (SMILES): CC(C)N1CCC[C@H](Cn2cnc3ccc(Oc4ccc(F)cc4)cc3c2=O)C1
- Kb [2]: 0.045 µM
- solubility [4]: 450 µM (≈ 178 µg/mL)
- E/Emax [6]: 2%
- pIC50 (Cytochrome P450 2D6): 4.68
- pKi (Ghrelin receptor): 7.74
- pKi [8]: < 6.00

Structure (SMILES): Cc1ccccc1-c1nc2ccc(-c3ccc(Cl)cc3)cc2c(=O)n1CC1CN(C(C)C)CCO1 (stereo not given)
- pKi (Ghrelin receptor): 6.72

Structure (SMILES): CCN1CCCC(CCn2c(-c3ccccc3OC)nc3ccc(-c4ccc(Cl)cc4)cc3c2=O)C1 (stereo not given)
- pKi (Ghrelin receptor): < 5.00

Structure (SMILES): Cc1ccccc1-c1nc2ccc(-c3ccc(Cl)cc3)cc2c(=O)n1CC1CCCN(C2CCC2)C1 (stereo not given)
- Kb [2]: 0.0027 µM
- E/Emax [6]: -20%
- Cmax [7]: 220 nM
- pKi (Ghrelin receptor): 8.60

Structure (SMILES): COCCN1CCCC(Cn2c(-c3ccccc3C)nc3ccc(-c4ccc(Cl)cc4)cc3c2=O)C1 (stereo not given)
- Kb [2]: 0.0064 µM
- E/Emax [6]: -20%
- Cmax [7]: 140 nM
- pKi (Ghrelin receptor): 8.40

Structure (SMILES): CC(C)c1nc2ccc(-c3ccc(F)cc3)cc2c(=O)n1C[C@H]1CCCN(C(C)C)C1
- Cmax [9]: 70 ng/mL
- Cmax [1]: 800 nM
- Activity [10]: > 1 µM
- bioavailability [11]: 69%
- Kb [2]: 0.014 µM
- t1/2 (Rattus norvegicus [19]): 16 h
- Drug uptake (Brain): 76%
- Activity (Homo sapiens): > 1 µM
- Activity [13]: > 1 µM
- Activity (Rattus norvegicus [3]): -20%
- Activity [14]: > 1 µM
- Vdss (Rattus norvegicus [20]): 0.68 L/kg
- solubility [4]: 280 µM (≈ 118 µg/mL)
- Activity (Mus musculus [5]): -17%
- E/Emax [6]: 15%
- AUC(0-t) [21]: 580 ng·h/mL
- Cmax [22]: 100 ng/mL
- AUC [15]: 1700 ng·h/mL
- Cmax [7]: 150 nM
- Activity (Mus musculus [23]): Active
- pIC50 (Cytochrome P450 2D6): 6.82
- Activity (Mus musculus [16]): Active
- pKi (Ghrelin receptor): 7.41
- pKi [8]: < 6.00
- Activity (Mus musculus [17]): Active

Structure (SMILES): CCN1CCC[C@@H](Cn2c(-c3ccccc3C)nc3ccc(-c4ccc(Cl)cc4)cc3c2=O)C1
- Kb [2]: 0.25 µM
- E/Emax [6]: 10%
- pKi (Ghrelin receptor): 7.15

Structure (SMILES): Cc1ccccc1-c1nc2ccc(-c3ccc(Cl)cc3)cc2c(=O)n1CC1CCCN(CCC(F)(F)F)C1 (stereo not given)
- pKi (Ghrelin receptor): 6.60

Structure (SMILES): Cc1ccccc1-c1nc2ccc(-c3ccc(Cl)cc3)cc2c(=O)n1CC1CCCN(C(C)C)C1 (stereo not given)
- Cmax [7]: 150 nM

Structure (SMILES): Cc1ccccc1-c1nc2ccc(-c3ccc(Cl)cc3)cc2c(=O)n1CC1CCCN(CC(F)(F)F)C1 (stereo not given)
- Cmax [7]: 170 nM
- pKi (Ghrelin receptor): 5.70

Structure (SMILES): CCN1CCC[C@H](Cn2c(-c3ccc(C(F)(F)F)cc3)nc3ccc(-c4ccc(Cl)cc4)cc3c2=O)C1
- pKi (Ghrelin receptor): 7.80

Structure (SMILES): CCN1CCC=C(Cn2c(-c3ccccc3C)nc3ccc(-c4ccc(Cl)cc4)cc3c2=O)C1
- Kb [2]: 0.036 µM
- E/Emax [6]: -18%
- Cmax [7]: 30 nM
- pKi (Ghrelin receptor): 7.59

Structure (SMILES): Cc1ccccc1-c1nc2ccc(Oc3ccc(F)cc3)cc2c(=O)n1C[C@H]1CCCN(C(C)C)C1 (stereo in doubt; 36)
- Cmax [1]: 3100 nM
- Drug uptake (Brain): 1%
- Activity (Rattus norvegicus [3]): -19%
- solubility [4]: 250 µM (≈ 121 µg/mL)
- Activity (Mus musculus [5]): -7%
- Cmax [7]: 90 nM
- pIC50 (Cytochrome P450 2D6): 7.05
- pKi (Ghrelin receptor): 9.07
- pKi [8]: < 6.00
